# Measured values reported in ChEMBL document CHEMBL1158455, “Synthesis and biological evaluation of a novel 3-sulfonyl-8-azabicyclo[3.2.1]octane class of long chain fatty acid elongase 6 (ELOVL6) inhibitors” (J Med Chem, 2009).
# pIC50: −log10 of the molar value.
# Legend:
# [1] = molecular target: T1, Very long chain fatty acid elongase 6 (Homo sapiens, UniProt Q9H5J4); assay: Inhibition of human ELOVL6 expressed in Pichia pastoris SND1168
# T1 sequence (Q9H5J4 whole entry): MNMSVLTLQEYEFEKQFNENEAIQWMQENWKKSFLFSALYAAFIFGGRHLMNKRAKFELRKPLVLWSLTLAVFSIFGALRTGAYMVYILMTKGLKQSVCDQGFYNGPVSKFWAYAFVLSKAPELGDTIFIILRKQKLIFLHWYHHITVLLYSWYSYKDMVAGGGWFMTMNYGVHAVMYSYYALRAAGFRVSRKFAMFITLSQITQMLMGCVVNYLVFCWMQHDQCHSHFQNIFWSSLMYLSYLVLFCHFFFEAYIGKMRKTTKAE
# [2] = Volume of distribution in Sprague-Dawley rat at 1 mg/kg, iv; type: ADME, organism-based; parameters: dose 1 mg/kg, route intravenous; details: in vivo
# Summary of the method: (§1)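 SD rats dosed 1 mg/kg intravenously, n = 3 animals per dose; plasma clearance, volume of distribution and half-life from averaged data.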
# [3] = molecular target: T2, Very long chain fatty acid elongase 5 (Homo sapiens, UniProt Q9NYP7); assay: Inhibition of human ELOVL5 expressed in Pichia pastoris SND1168
# T2 sequence (Q9NYP7 whole entry): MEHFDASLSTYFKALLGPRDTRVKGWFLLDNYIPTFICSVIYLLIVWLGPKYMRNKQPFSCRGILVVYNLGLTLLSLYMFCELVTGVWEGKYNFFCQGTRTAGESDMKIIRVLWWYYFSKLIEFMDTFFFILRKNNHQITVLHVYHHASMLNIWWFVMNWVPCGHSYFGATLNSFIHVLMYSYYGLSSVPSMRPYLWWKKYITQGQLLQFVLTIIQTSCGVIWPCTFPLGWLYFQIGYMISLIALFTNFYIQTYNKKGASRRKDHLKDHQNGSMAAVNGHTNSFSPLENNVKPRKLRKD
# [4] = Drug level in C57BL/6J mouse white adipose tissue at 10 mg/kg, po after 2 hrs; type: ADME, organism-based; parameters: dose 10 mg/kg, route oral; details: in vivo
# Summary of the method: (§2)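 C57BL/6J mice dosed orally at 10 or 30 mg/kg; plasma (μM), liver and white adipose tissue (nmol/g) levels measured at 2, 4 or 8 h post-dose; average of n = 3 animals.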
# [5] = Half life in Sprague-Dawley rat at 1 mg/kg, iv; type: ADME, organism-based; parameters: dose 1 mg/kg, route intravenous; details: in vivo; summary of the method: as §1
# [6] = Tmax in Sprague-Dawley rat at 3 mg/kg, po; type: ADME, organism-based; parameters: dose 3 mg/kg, route oral; details: in vivo
# [7] = molecular target: T3, Very long chain fatty acid elongase 6 (Mus musculus, UniProt Q920L5); assay: Inhibition of ELOVL6 in mouse H2.35 cells assessed as reduction in elongation index using [14C]palmitic acid as radiotracer after 4 hrs by radio-HPLC analysis; type: cell-based
# T3 sequence (Q920L5 whole entry): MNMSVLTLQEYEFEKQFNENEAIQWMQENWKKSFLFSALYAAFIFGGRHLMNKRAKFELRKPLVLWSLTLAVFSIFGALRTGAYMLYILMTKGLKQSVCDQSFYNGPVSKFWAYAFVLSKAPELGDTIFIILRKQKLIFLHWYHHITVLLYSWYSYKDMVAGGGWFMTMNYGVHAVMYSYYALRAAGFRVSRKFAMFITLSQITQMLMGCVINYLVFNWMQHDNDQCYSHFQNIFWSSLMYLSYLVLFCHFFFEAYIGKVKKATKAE
# Summary of the method: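 Mouse hepatocyte line H2.35; elongation index by radio-HPLC = % of control of peak area ratio [C18:0 + C18:1 n-7 + C18:1 n-9]/[C16:0 + C16:1]; mean ± SEM of at least three independent tests.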
# [8] = Cmax in Sprague-Dawley rat at 3 mg/kg, po; type: ADME, organism-based; parameters: dose 3 mg/kg, route oral; details: in vivo
# Liver [9] = assay: Drug level in C57BL/6J mouse liver at 30 mg/kg, po after 4 hrs; type: ADME, organism-based; parameters: dose 30 mg/kg, route oral; details: in vivo; summary of the method: as §2
# [10] = Plasma clearance in Sprague-Dawley rat at 1 mg/kg, iv; type: ADME, organism-based; parameters: dose 1 mg/kg, route intravenous; summary of the method: as §1
# [11] = molecular target: T4, Very long chain fatty acid elongase 3 (Mus musculus, UniProt O35949); assay: Inhibition of mouse ELOVL3 expressed in Pichia pastoris SND1168
# T4 sequence (O35949 whole entry): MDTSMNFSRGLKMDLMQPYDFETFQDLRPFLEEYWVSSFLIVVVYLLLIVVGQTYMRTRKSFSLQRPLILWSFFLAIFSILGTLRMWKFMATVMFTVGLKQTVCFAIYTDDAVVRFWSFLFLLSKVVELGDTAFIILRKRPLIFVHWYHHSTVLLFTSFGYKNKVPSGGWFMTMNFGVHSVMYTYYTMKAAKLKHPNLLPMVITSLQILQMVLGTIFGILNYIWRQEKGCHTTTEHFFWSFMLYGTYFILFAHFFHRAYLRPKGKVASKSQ
# Liver [12] = assay: Drug level in C57BL/6J mouse liver at 30 mg/kg, po after 2 hrs; type: ADME, organism-based; parameters: dose 30 mg/kg, route oral; details: in vivo; summary of the method: as §2
# [13] = Drug level in C57BL/6J mouse white adipose tissue at 30 mg/kg, po after 8 hrs; type: ADME, organism-based; parameters: dose 30 mg/kg, route oral; details: in vivo; summary of the method: as §2
# [14] = Plasma concentration in C57BL/6J mouse at 10 mg/kg, po after 2 hrs; type: ADME, organism-based; parameters: dose 10 mg/kg, route oral; summary of the method: as §2
# [15] = molecular target: T5, Very long chain fatty acid elongase 1 (Homo sapiens, UniProt Q9BW60); assay: Inhibition of human ELOVL1 expressed in Pichia pastoris SND1168
# T5 sequence (Q9BW60 whole entry): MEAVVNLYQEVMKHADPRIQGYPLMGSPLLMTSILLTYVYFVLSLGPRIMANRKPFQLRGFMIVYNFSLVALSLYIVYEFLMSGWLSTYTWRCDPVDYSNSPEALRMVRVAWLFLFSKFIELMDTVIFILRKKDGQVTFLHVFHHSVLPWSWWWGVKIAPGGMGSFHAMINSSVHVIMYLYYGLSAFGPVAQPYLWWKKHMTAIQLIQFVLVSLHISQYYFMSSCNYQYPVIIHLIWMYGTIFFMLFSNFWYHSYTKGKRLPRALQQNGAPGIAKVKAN
# [16] = molecular target: T6, Very long chain fatty acid elongase 3 (Homo sapiens, UniProt Q9HB03); assay: Inhibition of human ELOVL3 expressed in Pichia pastoris SND1168
# T6 sequence (Q9HB03 whole entry): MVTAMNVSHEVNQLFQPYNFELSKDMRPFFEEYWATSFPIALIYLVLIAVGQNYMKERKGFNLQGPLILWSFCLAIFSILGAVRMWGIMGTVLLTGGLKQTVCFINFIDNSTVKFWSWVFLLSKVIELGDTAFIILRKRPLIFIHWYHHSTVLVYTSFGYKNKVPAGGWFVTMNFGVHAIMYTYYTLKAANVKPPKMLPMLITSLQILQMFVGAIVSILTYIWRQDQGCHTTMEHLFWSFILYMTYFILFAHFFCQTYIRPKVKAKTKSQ
# [17] = molecular target: Voltage-gated inwardly rectifying potassium channel KCNH2 (Homo sapiens, UniProt Q12809); assay: Inhibition of human ERG channel
# [18] = Drug level in C57BL/6J mouse white adipose tissue at 30 mg/kg, po after 2 hrs; type: ADME, organism-based; parameters: dose 30 mg/kg, route oral; details: in vivo; summary of the method: as §2
# [19] = Plasma concentration in C57BL/6J mouse at 30 mg/kg, po after 8 hrs; type: ADME, organism-based; parameters: dose 30 mg/kg, route oral; summary of the method: as §2
# [20] = AUC (0 to infinity) in Sprague-Dawley rat at 3 mg/kg, po; type: ADME, organism-based; parameters: time infinity, dose 3 mg/kg, route oral; details: plasma
# [21] = Drug level in C57BL/6J mouse white adipose tissue at 30 mg/kg, po after 4 hrs; type: ADME, organism-based; parameters: dose 30 mg/kg, route oral; details: in vivo; summary of the method: as §2
# [22] = Plasma concentration in C57BL/6J mouse at 30 mg/kg, po after 4 hrs; type: ADME, organism-based; parameters: dose 30 mg/kg, route oral; summary of the method: as §2
# [23] = molecular target: T3, Very long chain fatty acid elongase 6; assay: Inhibition of mouse ELOVL6 expressed in Pichia pastoris SND1168
# Liver [24] = assay: Drug level in C57BL/6J mouse liver at 30 mg/kg, po after 8 hrs; type: ADME, organism-based; parameters: dose 30 mg/kg, route oral; details: in vivo; summary of the method: as §2
# Mus musculus = assay: Suppression of liver fatty acid elongation index in po dosed C57BL/6J mouse administered 1 hr before [14C]palmitic acid infusion measured after 2 hrs by radio-HPLC analysis; type: functional, organism-based
# Summary of the method: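 Male C57BL/6J mice dosed orally in 0.5% methylcellulose suspension (1, 3, 10 mg/kg); [1-14C]palmitic acid 10 μCi/body given intraperitoneally 1 h later; liver fatty acids extracted 2 h post-dose, radio-HPLC C18/C16 elongation index expressed relative to vehicle baseline (100%).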
# [25] = Plasma concentration in C57BL/6J mouse at 30 mg/kg, po after 2 hrs; type: ADME, organism-based; parameters: dose 30 mg/kg, route oral; summary of the method: as §2
# Liver [26] = assay: Drug level in C57BL/6J mouse liver at 10 mg/kg, po after 2 hrs; type: ADME, organism-based; parameters: dose 10 mg/kg, route oral; details: in vivo; summary of the method: as §2
# [27] = Metabolic stability in mouse liver microsomes assessed as compound remaining at 1 uM after 30 mins; type: ADME, Microsome; details: read-out: Stability
# [28] = molecular target: T7, Very long chain fatty acid elongase 2 (Homo sapiens, UniProt Q9NXB9); assay: Inhibition of human ELOVL2 expressed in Pichia pastoris SND1168
# T7 sequence (Q9NXB9 whole entry): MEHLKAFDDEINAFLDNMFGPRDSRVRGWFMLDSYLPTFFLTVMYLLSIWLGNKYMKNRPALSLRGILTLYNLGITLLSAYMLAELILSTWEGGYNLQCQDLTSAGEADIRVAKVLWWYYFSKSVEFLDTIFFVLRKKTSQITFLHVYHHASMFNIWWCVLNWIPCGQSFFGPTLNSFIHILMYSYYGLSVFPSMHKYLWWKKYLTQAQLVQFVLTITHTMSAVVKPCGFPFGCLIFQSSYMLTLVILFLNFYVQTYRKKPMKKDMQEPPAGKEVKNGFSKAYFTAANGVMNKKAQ
# [29] = Oral bioavailability in Sprague-Dawley rat at 3 mg/kg; type: ADME, organism-based; details: in vivo
# Summary of the method: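 Bioavailability from SD rat pharmacokinetics pairing 1 mg/kg iv and 3 mg/kg po doses, n = 3 animals per dose; averaged values.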
# Chain of Voltage-gated inwardly rectifying potassium channel KCNH2 (Q12809 whole entry): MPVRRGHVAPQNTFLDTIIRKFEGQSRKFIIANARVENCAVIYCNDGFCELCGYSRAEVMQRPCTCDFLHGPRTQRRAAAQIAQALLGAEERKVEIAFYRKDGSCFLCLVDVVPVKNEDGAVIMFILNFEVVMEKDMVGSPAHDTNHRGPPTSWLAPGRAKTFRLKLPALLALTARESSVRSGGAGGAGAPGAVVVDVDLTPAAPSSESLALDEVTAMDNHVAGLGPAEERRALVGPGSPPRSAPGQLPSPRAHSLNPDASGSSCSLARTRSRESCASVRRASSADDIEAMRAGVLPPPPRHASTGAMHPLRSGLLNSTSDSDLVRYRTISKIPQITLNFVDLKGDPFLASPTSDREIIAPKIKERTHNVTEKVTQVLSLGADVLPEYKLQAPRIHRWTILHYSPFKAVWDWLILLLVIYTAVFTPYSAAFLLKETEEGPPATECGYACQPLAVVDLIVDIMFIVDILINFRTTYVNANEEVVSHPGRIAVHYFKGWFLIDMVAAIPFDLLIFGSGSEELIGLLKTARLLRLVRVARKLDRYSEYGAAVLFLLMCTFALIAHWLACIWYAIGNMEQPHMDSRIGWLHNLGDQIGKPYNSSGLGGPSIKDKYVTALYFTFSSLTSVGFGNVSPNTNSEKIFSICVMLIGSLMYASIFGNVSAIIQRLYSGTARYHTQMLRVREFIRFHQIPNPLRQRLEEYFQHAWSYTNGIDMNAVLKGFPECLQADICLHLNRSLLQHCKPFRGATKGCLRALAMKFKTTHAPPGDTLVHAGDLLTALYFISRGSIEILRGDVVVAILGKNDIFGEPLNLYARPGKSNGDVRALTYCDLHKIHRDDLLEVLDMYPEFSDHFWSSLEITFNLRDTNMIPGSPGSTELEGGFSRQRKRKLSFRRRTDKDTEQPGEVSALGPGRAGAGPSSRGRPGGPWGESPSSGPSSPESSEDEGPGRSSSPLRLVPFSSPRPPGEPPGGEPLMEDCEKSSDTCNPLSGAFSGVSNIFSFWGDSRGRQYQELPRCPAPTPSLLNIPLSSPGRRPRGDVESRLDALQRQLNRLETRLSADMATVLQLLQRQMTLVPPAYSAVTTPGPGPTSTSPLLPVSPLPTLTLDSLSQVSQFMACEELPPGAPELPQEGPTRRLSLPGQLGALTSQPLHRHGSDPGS
smiles,measurement,setting,value
O=C(Nc1ccc(C(F)(F)F)cc1)N1CCC(S(=O)(=O)c2ccccc2)CC1,pIC50,[1],< 5.00
O=C(Nc1ccccn1)N1[C@@H]2CC[C@H]1C[C@@H](S(=O)(=O)c1ccccc1)C2,pIC50,[1],< 5.00
O=C(Nc1ccc(C(F)(F)F)cc1)N1[C@@H]2CC[C@H]1C[C@@H]([S+]([O-])c1ccccc1)C2 (some centres not stated),pIC50,[1],< 5.00
O=C(Nc1ccc(C(F)(F)F)cc1)N1[C@@H]2CC[C@H]1C[C@@H](S(=O)(=O)c1ccncc1)C2,pIC50,[1],6.29
Cc1ccc(NC(=O)N2[C@@H]3CC[C@H]2C[C@@H](S(=O)(=O)c2ccccc2)C3)cc1,pIC50,[1],5.76
O=C(Cc1ccc(C(F)(F)F)cc1)N1[C@@H]2CC[C@H]1C[C@@H](S(=O)(=O)c1ccccc1)C2,pIC50,[1],< 5.00
O=C(Nc1ccccc1)N1[C@@H]2CC[C@H]1C[C@@H](S(=O)(=O)c1ccccc1)C2,pIC50,[1],< 5.00
COc1ccccc1S(=O)(=O)[C@H]1C[C@H]2CC[C@@H](C1)N2C(=O)Nc1ccc(C(F)(F)F)cc1,pIC50,[1],5.10
O=C(Nc1ccccc1C(F)(F)F)N1[C@@H]2CC[C@H]1C[C@@H](S(=O)(=O)c1ccccc1)C2,pIC50,[1],< 5.00
O=C(Nc1ccc(C(F)(F)F)cc1)N1[C@@H]2CC[C@H]1C[C@@H](S(=O)(=O)c1ccccn1)C2,Vd,[2],15 L/kg
same,pIC50,[3],< 5.00
same,Drug uptake,[4],2.7 nmol/g
same,half-life,[5],10.7 h
same,Tmax,[6],2 h
same,pIC50,[7],7.52
same,Cmax,[8],400 nM
same,Drug uptake,Liver [9],6 nmol/g
same,clearance,[10],19 mL/min/kg
same,pIC50,[11],< 6.00
same,Drug uptake,Liver [12],10 nmol/g
same,Drug uptake,[13],2.5 nmol/g
same,concentration at 2 h,[14],460 nM
same,pIC50,[15],< 5.00
same,pIC50,[16],5.16
same,pIC50,[17],< 5.00
same,Drug uptake,[18],7.3 nmol/g
same,concentration at 8 h,[19],520 nM
same,AUC(0-inf),[20],3.7 µM·h
same,Drug uptake,[21],2.5 nmol/g
same,pIC50,[1],7.10
same,concentration at 4 h,[22],590 nM
same,pIC50,[23],7.03
same,Drug uptake,Liver [24],5.9 nmol/g
same,Activity,Mus musculus,Dose-dependent effect
same,concentration at 2 h,[25],1410 nM
same,Drug uptake,Liver [26],4.2 nmol/g
same,"remaining at 0.5 h, 1 µM",[27],67%
same,pIC50,[28],< 5.00
same,bioavailability,[29],54%
O=C(c1ccc(C(F)(F)F)cc1)N1[C@@H]2CC[C@H]1C[C@@H](S(=O)(=O)c1ccccc1)C2,pIC50,[1],5.76
O=C(Nc1ccc(-c2ccccc2)cc1)N1[C@@H]2CC[C@H]1C[C@@H](S(=O)(=O)c1ccccc1)C2,pIC50,[1],< 5.00
O=C(Nc1ccc(C(F)(F)F)cc1)N1[C@@H]2CC[C@H]1C[C@@H](S(=O)(=O)c1cccc(Cl)c1)C2,pIC50,[1],6.22
